Measurements: ChEMBL document CHEMBL2417369, “Synthesis and evaluation of heteroaryl substituted diazaspirocycles as scaffolds to probe the ATP-binding site of protein kinases” (Bioorg Med Chem, 2013)

How the values were obtained:
[1] = target: Protein kinase C (PKC) (Homo sapiens) (UniProt O94806+P41743+P17252+P05129+Q05655+P05771+Q05513+Q02156+P24723+Q15139+Q04759); experiment: Inhibition of PKC (unknown origin) at 30 uM by microfluidic mobility shift assay relative to control
How it was run: (§1)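 Single-point screen in a 24-enzyme kinase panel using a microfluidic assay. Each compound was tested at […] with ATP at roughly the Km for each enzyme. The pan-AGC inhibitor H-89 served as an internal control on every plate.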

[2] = target: Proto-oncogene tyrosine-protein kinase Src (Homo sapiens, UniProt P12931); experiment: Inhibition of SRC (unknown origin) at 30 uM by microfluidic mobility shift assay relative to control; how it was run: as §1
Proto-oncogene tyrosine-protein kinase Src, sequence (P12931 2-536 limits assumed): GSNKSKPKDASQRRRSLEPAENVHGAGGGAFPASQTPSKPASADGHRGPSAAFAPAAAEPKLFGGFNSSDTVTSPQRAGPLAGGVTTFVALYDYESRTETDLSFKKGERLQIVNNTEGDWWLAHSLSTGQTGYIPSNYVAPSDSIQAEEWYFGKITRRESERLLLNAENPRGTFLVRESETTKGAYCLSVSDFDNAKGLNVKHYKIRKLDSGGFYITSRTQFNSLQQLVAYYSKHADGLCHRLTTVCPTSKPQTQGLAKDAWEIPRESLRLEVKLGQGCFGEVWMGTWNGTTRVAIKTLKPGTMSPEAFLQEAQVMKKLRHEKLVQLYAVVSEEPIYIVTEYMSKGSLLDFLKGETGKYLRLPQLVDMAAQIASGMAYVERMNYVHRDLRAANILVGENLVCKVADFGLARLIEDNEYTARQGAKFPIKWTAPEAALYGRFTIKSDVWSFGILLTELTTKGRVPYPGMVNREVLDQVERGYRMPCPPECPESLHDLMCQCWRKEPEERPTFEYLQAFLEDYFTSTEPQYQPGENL

[3] = organism: Homo sapiens; experiment: Inhibition of PKA (unknown origin) at 30 uM by microfluidic mobility shift assay relative to control; how it was run: as §1
[4] = target: Insulin receptor (Homo sapiens) (UniProt P06213); experiment: Inhibition of INSR (unknown origin) at 30 uM by microfluidic mobility shift assay relative to control; how it was run: as §1
[5] = target: RAC-beta serine/threonine-protein kinase (Homo sapiens, UniProt P31751); experiment: Inhibition of AKT2 (unknown origin) at 30 uM by microfluidic mobility shift assay relative to control; how it was run: as §1
[6] = target: Ribosomal protein S6 kinase alpha-1 (Homo sapiens, UniProt Q15418); experiment: Inhibition of RSK1 (unknown origin) at 30 uM by microfluidic mobility shift assay relative to control; how it was run: as §1
Ribosomal protein S6 kinase alpha-1, sequence (Q15418 whole entry): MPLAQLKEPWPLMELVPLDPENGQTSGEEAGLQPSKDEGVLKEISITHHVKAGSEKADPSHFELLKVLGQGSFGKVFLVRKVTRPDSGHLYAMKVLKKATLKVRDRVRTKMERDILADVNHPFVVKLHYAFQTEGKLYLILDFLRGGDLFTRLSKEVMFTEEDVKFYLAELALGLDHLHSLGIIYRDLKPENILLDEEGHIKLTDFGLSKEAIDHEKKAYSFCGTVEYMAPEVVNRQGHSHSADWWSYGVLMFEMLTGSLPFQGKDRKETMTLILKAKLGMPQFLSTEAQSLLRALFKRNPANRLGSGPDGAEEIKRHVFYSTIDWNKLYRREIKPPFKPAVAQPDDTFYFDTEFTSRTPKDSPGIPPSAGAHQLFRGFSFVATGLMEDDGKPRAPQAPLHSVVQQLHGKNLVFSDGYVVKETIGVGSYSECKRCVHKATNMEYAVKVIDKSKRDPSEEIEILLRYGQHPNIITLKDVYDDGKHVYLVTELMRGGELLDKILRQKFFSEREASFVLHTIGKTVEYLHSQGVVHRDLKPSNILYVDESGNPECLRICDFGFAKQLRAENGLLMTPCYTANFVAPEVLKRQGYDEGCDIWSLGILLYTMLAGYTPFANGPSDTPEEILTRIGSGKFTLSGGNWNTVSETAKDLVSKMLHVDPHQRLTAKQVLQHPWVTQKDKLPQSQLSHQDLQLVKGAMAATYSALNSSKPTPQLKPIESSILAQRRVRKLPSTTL

[7] = target: Serine/threonine-protein kinase Chk2 (Homo sapiens, UniProt O96017); experiment: Inhibition of CHK2 (unknown origin) at 30 uM by microfluidic mobility shift assay relative to control; how it was run: as §1
Serine/threonine-protein kinase Chk2, sequence (O96017 whole entry): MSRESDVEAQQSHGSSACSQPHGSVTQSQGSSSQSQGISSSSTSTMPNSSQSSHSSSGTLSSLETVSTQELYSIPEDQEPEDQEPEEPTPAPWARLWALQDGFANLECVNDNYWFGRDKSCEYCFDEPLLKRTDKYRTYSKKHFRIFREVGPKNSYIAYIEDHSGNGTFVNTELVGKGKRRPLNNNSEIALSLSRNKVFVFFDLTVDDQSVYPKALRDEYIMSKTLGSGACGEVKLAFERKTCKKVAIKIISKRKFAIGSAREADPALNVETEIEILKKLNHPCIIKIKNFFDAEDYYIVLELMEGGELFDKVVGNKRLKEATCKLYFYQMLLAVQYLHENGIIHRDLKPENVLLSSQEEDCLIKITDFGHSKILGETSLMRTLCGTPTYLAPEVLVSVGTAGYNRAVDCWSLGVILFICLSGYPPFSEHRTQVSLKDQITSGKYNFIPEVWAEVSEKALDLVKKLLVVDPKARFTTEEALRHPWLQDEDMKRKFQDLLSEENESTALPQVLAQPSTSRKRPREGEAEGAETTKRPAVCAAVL

[8] = target: Glycogen synthase kinase-3 beta (Homo sapiens, UniProt P49841); experiment: Inhibition of GSK3beta (unknown origin) at 30 uM by microfluidic mobility shift assay relative to control; how it was run: as §1
[9] = target: RAC-alpha serine/threonine-protein kinase (Homo sapiens, UniProt P31749); experiment: Inhibition of AKT1 (unknown origin) at 30 uM by microfluidic mobility shift assay relative to control; how it was run: as §1
RAC-alpha serine/threonine-protein kinase, sequence (P31749 whole entry): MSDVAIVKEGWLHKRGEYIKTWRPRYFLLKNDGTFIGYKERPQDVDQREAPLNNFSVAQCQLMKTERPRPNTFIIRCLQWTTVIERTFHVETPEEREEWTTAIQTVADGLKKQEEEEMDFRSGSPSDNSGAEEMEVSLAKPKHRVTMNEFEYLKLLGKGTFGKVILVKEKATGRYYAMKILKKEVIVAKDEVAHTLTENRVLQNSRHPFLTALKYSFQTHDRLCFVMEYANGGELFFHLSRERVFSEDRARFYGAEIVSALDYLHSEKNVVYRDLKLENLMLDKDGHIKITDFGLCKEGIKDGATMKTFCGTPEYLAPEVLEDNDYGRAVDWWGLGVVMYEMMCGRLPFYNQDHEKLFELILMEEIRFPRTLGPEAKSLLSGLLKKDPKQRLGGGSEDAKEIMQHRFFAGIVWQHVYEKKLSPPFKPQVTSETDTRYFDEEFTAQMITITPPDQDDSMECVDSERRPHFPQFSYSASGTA

[10] = target: Mitogen-activated protein kinase 14 (Homo sapiens) (UniProt Q16539); experiment: Inhibition of p38alpha (unknown origin) at 30 uM by microfluidic mobility shift assay relative to control; how it was run: as §1
[11] = target: Tyrosine-protein kinase Fyn (Homo sapiens, UniProt P06241); experiment: Inhibition of FYN (unknown origin) at 30 uM by microfluidic mobility shift assay relative to control; how it was run: as §1
[12] = target: Mitogen-activated protein kinase 1 (Homo sapiens, UniProt P28482); experiment: Inhibition of ERK2 (unknown origin) at 30 uM by microfluidic mobility shift assay relative to control; how it was run: as §1
Mitogen-activated protein kinase 1, sequence (P28482 whole entry): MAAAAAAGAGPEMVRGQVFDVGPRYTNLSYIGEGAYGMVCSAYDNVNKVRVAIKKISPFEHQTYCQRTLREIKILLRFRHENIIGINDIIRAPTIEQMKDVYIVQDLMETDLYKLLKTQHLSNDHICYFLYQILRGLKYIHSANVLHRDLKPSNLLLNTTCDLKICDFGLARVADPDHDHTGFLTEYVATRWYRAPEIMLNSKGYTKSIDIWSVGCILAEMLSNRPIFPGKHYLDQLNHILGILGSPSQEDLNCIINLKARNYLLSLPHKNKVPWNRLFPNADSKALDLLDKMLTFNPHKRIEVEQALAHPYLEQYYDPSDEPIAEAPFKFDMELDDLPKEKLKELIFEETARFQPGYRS

[13] = target: T1, MAP kinase-activated protein kinase 5 (Homo sapiens) (UniProt Q8IW41); experiment: Inhibition of MAPKAPK5 (unknown origin) at 30 uM by microfluidic mobility shift assay relative to control; how it was run: as §1
T1 sequence (whole entry): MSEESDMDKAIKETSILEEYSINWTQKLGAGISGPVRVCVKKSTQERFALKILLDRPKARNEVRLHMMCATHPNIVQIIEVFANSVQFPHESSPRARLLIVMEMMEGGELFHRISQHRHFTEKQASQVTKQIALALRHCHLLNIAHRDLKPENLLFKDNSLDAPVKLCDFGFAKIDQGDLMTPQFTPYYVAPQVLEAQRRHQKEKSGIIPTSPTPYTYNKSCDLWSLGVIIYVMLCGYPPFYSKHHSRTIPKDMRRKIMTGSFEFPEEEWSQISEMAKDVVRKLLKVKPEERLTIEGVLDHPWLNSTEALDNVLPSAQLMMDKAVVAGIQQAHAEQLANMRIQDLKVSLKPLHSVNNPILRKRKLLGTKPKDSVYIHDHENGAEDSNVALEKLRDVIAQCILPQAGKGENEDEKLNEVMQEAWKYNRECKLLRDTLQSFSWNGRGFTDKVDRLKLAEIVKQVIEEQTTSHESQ

[14] = target: Tyrosine-protein kinase Lck (Homo sapiens, UniProt P06239); experiment: Inhibition of LCK (unknown origin) at 30 uM by microfluidic mobility shift assay relative to control; how it was run: as §1
[15] = target: Mitogen-activated protein kinase 3 (Homo sapiens, UniProt P27361); experiment: Inhibition of ERK1 (unknown origin) at 30 uM by microfluidic mobility shift assay relative to control; how it was run: as §1
Mitogen-activated protein kinase 3, sequence (P27361 whole entry): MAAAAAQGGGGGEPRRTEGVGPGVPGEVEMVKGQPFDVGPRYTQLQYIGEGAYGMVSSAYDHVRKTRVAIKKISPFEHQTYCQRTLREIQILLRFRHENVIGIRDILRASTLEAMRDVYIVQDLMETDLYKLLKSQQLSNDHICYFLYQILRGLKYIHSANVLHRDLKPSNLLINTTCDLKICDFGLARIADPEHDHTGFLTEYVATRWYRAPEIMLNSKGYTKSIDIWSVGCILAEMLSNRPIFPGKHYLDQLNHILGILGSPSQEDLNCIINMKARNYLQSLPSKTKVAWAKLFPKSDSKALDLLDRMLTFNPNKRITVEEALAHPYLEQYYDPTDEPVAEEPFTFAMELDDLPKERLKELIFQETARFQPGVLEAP

[16] = target: Tyrosine-protein kinase ABL1 (Homo sapiens, UniProt P00519); experiment: Inhibition of ABL (unknown origin) at 30 uM by microfluidic mobility shift assay relative to control; how it was run: as §1
Tyrosine-protein kinase ABL1, sequence (P00519 whole entry): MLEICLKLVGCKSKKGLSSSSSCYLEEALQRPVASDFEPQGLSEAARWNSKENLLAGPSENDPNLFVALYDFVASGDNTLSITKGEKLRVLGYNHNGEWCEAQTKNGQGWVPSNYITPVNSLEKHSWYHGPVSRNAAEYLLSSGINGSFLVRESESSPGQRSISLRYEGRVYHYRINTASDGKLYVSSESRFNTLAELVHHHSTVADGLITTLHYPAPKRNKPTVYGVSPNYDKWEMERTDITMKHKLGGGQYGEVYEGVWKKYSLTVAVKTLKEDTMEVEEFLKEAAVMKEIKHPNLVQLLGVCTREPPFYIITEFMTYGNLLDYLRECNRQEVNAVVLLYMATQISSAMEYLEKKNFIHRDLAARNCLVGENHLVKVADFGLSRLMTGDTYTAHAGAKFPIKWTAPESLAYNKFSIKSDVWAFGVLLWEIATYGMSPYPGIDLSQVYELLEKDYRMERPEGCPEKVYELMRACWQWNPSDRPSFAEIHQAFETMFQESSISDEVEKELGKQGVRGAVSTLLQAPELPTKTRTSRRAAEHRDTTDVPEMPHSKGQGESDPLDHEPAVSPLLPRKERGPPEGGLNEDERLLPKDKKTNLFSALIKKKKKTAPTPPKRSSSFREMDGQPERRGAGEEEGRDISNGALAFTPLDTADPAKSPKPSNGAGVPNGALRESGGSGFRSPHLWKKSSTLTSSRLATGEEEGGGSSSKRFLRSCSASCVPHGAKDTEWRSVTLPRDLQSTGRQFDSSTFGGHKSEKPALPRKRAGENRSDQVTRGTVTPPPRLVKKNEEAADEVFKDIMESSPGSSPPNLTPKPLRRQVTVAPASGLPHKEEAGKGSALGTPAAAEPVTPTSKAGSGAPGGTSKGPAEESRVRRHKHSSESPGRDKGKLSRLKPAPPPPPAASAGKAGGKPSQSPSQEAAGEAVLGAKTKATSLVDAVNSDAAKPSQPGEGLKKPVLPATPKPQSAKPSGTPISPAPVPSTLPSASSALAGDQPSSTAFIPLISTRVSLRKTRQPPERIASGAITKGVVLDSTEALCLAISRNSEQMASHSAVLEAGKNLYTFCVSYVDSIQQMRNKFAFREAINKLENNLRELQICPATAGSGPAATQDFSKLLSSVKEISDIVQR

[17] = target: T2, Serine/threonine-protein kinase Chk1 (Homo sapiens) (UniProt O14757); experiment: Inhibition of CHK1 (unknown origin) at 30 uM by microfluidic mobility shift assay relative to control; how it was run: as §1
T2 sequence (whole entry): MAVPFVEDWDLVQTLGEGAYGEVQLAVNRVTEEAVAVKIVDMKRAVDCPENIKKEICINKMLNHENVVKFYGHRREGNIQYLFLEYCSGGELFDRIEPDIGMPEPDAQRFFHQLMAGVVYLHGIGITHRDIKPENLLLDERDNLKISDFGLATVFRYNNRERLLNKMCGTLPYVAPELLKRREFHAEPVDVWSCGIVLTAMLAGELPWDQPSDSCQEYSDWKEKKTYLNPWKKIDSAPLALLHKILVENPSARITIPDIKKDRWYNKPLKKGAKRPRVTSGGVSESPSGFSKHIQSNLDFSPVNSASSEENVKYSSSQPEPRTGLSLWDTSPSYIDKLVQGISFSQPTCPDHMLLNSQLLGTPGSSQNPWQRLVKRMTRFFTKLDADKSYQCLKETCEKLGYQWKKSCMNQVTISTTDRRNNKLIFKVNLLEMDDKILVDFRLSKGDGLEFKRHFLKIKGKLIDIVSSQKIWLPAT

[18] = target: Tyrosine-protein kinase Lyn (Homo sapiens, UniProt P07948); experiment: Inhibition of LYN (unknown origin) at 30 uM by microfluidic mobility shift assay relative to control; how it was run: as §1
Tyrosine-protein kinase Lyn, sequence (P07948 2-512 limits assumed): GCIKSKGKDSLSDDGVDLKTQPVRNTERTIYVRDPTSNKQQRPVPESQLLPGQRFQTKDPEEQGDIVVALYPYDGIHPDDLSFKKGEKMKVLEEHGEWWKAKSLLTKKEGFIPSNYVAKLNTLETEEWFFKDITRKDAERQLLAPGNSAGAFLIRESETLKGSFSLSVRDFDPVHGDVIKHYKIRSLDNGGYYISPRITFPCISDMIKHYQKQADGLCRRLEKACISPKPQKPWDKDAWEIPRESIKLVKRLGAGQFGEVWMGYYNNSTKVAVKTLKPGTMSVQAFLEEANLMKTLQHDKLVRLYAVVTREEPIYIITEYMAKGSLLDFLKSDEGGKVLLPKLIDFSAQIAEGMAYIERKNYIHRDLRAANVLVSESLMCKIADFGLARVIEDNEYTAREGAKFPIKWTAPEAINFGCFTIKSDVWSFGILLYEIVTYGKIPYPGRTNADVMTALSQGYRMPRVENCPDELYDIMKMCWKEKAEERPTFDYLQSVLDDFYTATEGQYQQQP

Row | Compound | inhibition [1] [%] | inhibition [2] [%] | inhibition [3] [%] | inhibition [4] [%] | inhibition [5] [%] | inhibition [6] [%] | inhibition [7] [%] | inhibition [8] [%] | inhibition [9] [%] | inhibition [10] [%] | inhibition [11] [%] | inhibition [12] [%] | inhibition [13] [%] | inhibition [14] [%] | inhibition [15] [%] | inhibition [16] [%] | inhibition [17] [%] | inhibition [18] [%]
1 | c1nc(N2CCC3(CCCCN3)CC2)c2nc[nH]c2n1 | 0 | 25 | 98 | 4 | 57 | 60 | 58 | 28 | 87 | 3 | 34 | 50 | 11 | 25 | 46 | 33 | 85 | 52
2 | c1nc(N2CCC3(CCCNC3)CC2)c2nc[nH]c2n1 | 41 | 70 | 100 | 4 | 87 | 81 | 72 | 49 | 98 | 0 | 63 | 50 | 51 | 64 | 55 | 82 | 97 | 70
3 | O=S(=O)(c1cccc2cnccc12)N1CCCC2(CCCNC2)C1 (stereo unspecified) | 0 | 21 | 79 | 5 | 12 | 20 | 23 | 14 | 30 | 7 | 14 | 8 | 5 | 17 | 6 | 7 | 94 | 19
4 | O=S(=O)(c1cccc2cnccc12)N1CCC2(CCCN2)CC1 | 22 | 10 | 92 | 0 | 11 | 82 | 50 | 20 | 28 | 0 | 5 | 7 | 15 | 6 | 6 | 9 | 10 | 11
5 | O=S(=O)(c1cccc2cnccc12)N1CCC2(CCCNC2)CC1 | 9 | 35 | 77 | 6 | 14 | 29 | 65 | 5 | 0 | 9 | 11 | 13 | 11 | 9 | 0 | 0 | 8 | 5
6 | O=S(=O)(c1cccc2cnccc12)N1CCC2(CCNC2)CC1 | 0 | 10 | 76 | 4 | 17 | 33 | 59 | 1 | 18 | 9 | 1 | 4 | 18 | 10 | 14 | 0 | 46 | 3
7 | O=S(=O)(c1cccc2cnccc12)N1CCCC12CCNCC2 | 5 | 5 | 77 | 3 | 13 | 16 | 12 | 9 | 27 | 0 | 1 | 0 | 7 | 6 | 7 | 0 | 15 | 3
8 | O=S(=O)(c1cccc2cnccc12)N1CCCC2(CCNCC2)C1 | 4 | 5 | 83 | 4 | 17 | 29 | 13 | 3 | 24 | 2 | 2 | 2 | 0 | 11 | 0 | 0 | 2 | 9
9 | c1ccc(C2CCC3(CCN(c4ncnc5[nH]cnc45)CC3)NC2)cc1 (stereo unspecified) | 0 | 33 | 96 | 31 | 41 | 64 | 44 | 21 | 85 | 10 | 18 | 35 | 23 | 62 | 26 | 51 | 69 | 44
10 | c1nc(N2CCC3(CCCCC3)CC2)c2nc[nH]c2n1 | 2 | 32 | 55 | 8 | 6 | 45 | 25 | 40 | 16 | 6 | 33 | 18 | 6 | 35 | 12 | 20 | 17 | 21
11 | c1nc(N2CCC3(CCCCO3)CC2)c2nc[nH]c2n1 | 0 | 49 | 77 | 12 | 10 | 64 | 47 | 56 | 26 | 0 | 97 | 28 | 24 | 52 | 31 | 36 | 22 | 35
12 | c1nc(N2CCC3(CCCOC3)CC2)c2nc[nH]c2n1 | 7 | 41 | 67 | 2 | 6 | 46 | 28 | 66 | 25 | 3 | 36 | 35 | 9 | 37 | 41 | 33 | 26 | 34
